Measurements published in ChEMBL document CHEMBL5385922 (J Med Chem, 2024).
pIC50: −log10 of the molar value. Values belong to the compound of their own block, whether it stands above or below them. Activity calls are given as the source filed them. The rule behind the calls is not given here.

Columns and labels:
[1] = target: T1, Protein disulfide-isomerase (Homo sapiens, UniProt P07237); assay: Covalent inhibition of PDI (unknown origin) by insulin aggregation assay
Target sequence in this assay (P07237 whole entry): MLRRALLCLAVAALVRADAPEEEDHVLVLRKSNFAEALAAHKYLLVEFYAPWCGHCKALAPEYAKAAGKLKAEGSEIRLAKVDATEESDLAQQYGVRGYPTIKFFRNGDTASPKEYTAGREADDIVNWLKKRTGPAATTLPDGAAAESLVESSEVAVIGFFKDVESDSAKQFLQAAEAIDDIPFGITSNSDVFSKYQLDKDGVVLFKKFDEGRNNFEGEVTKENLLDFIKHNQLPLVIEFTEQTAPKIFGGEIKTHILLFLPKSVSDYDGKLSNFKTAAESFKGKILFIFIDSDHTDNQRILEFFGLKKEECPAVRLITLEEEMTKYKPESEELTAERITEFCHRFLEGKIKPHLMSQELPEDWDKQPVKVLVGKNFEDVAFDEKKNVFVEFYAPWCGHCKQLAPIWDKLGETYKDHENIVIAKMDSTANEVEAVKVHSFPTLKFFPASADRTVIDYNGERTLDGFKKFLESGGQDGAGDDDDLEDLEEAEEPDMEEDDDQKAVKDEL

[2] = test system: Platelet; assay: Antiplatelet activity against tumor cells-stimulated human platelets assessed as inhibition of A549 cells-induced platelet aggregation at 2 uM by turbidometric aggregometry; type: functional, cell-based
In short: (§1)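 Washed human platelets from ACD-anticoagulated blood of healthy volunteers, stirred at 1200 rpm, 37 °C, in 0.375% plasma. Aggregation was induced by A549 (1 × 10^4 cells/mL), MDA-MB-231 (1 × 10^2 cells/mL) or RPMI8226 (1 × 10^5 cells/mL) cells. Read-out is the maximal increase in light transmission by turbidimetric aggregometry. n = 3.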

[3] = test system: A549; assay: Cytotoxicity against human A549 cells assessed as reduction in cell viability at 0.5 to 2 uM incubated for 48 hrs by trypan bue exclusion assay; type: functional, cell-based; settings: dose 0.5-2 µM
[4] = test system: U-87 MG; assay: Cytotoxicity against human U87 cells assessed as reduction in cell viability incubated for 24 hrs by resazurin assay; type: functional, cell-based, U-87MG ATCC
In short: (§2)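 Cell lines kept at 37 °C in humidified 5% CO2. Cells exposed to compounds for 24 h with DMSO control; viability measured by resazurin assay. Mean ± SEM, n = 3.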

[5] = test system: Platelet; assay: Inhibition of tumor cell-induced platelet secretion in human platelets assessed as inhibition of A549-induced ATP secretion at 1 to 5 uM by bioluminescent assay; type: functional, cell-based; settings: dose 1-5 µM
In short: (§3)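 Washed human platelets were co-incubated with A549 cells under TCIPA conditions (0.375% plasma, stirred, 37 °C) for 25 min in the aggregometer, then centrifuged at 13,000g for 1 min. Supernatant PDGF-BB measured by ELISA and ATP by bioluminescent assay. Mean ± SEM, at least three independent experiments.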

[6] = test system: Platelet; assay: Antiplatelet activity against tumor cells-stimulated human platelets assessed as inhibition of RPMI-8226 cells-induced platelet aggregation at 2 uM by turbidometric aggregometry; type: functional, cell-based; in short: as §1
[7] = test system: A549; assay: Inhibition of platelet-enhanced cell growth in human A549 cells assessed as reduction in cell viability at 0.5 to 2 uM co-incubated with platelets for 48 hrs by trypan blue exclusion assay; type: functional, cell-based; settings: dose 0.5-2 µM
In short: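 A549 cells (1 × 10^4/well) co-incubated with washed human platelets (1 × 10^7/well) in 0.375% plasma for 48 h at 37 °C, 5% CO2. After PBS washing, viable cancer cells counted by trypan blue exclusion. Mean ± SEM, at least three independent experiments.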

[8] = test system: Platelet; assay: Inhibition of tumor cell-induced platelet secretion in human platelets assessed as inhibition of A549-induced PDGF secretion at 1 to 5 uM by ELISA; type: functional, cell-based; settings: dose 1-5 µM; in short: as §3
[9] = test system: Platelet; assay: Antiplatelet activity against tumor cells-stimulated human platelets assessed as inhibition of MDA-MB-231 cells-induced platelet aggregation at 2 uM by turbidometric aggregometry; type: functional, cell-based; in short: as §1
[10] = target: T1, Protein disulfide-isomerase; assay: Covalent inhibition of human recombinant PDI assessed as inhibition of E-GSH formation using Di-E-GSSG as substrate at 10 uM measured for 60 mins in presence of DTT and 1 mM GSH by fluorescence based analysis
In short: (§4)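 Human rPDI incubated with compounds at 10 μM in the presence of DTT (5 μM) or GSH (1 mM). PDI activity read by Di-E-GSSG assay (E-GSH fluorescence). Mean ± SEM of three independent experiments.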
Target sequence in this assay (P07237 18-508 limits assumed): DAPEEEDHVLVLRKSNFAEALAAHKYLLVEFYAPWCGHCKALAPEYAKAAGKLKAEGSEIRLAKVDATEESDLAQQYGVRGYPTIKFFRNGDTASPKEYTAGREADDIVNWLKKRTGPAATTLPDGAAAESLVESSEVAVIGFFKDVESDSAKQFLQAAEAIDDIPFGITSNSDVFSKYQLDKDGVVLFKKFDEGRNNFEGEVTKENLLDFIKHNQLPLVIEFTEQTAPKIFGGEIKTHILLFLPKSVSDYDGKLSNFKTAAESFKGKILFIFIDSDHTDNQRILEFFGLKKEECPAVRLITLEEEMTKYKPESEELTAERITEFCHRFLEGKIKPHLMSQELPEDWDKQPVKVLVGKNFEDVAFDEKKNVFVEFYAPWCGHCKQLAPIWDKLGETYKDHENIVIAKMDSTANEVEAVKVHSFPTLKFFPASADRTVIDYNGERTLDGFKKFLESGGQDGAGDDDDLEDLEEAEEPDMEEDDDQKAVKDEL

[11] = target: T2, Protein disulfide-isomerase A4 (Homo sapiens, UniProt P13667); assay: Inhibition of human recombinant ERp72 assessed as inhibition of E-GSH formation using Di-E-GSSG as substrate measured for 60 mins in presence of DTT by fluorescence based analysis
T2 sequence (P13667 whole entry): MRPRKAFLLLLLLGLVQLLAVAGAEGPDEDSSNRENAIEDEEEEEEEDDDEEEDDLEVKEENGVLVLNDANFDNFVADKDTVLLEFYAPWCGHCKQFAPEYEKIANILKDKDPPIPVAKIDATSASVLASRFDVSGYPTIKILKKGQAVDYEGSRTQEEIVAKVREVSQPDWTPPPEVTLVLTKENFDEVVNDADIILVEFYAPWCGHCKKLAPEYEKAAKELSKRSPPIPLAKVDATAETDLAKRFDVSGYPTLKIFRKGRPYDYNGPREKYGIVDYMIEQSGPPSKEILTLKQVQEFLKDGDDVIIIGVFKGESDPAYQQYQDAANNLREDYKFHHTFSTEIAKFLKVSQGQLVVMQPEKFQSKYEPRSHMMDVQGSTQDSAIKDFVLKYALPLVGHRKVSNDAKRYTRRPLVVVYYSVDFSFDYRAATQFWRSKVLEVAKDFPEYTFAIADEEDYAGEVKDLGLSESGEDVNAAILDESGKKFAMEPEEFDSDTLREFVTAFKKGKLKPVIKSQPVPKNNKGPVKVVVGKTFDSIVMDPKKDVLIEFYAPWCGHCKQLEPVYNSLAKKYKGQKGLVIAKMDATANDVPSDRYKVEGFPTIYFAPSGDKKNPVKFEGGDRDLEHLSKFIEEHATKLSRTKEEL
In short: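 Recombinant human ERp72 reductase activity measured with Di-E-GSSG substrate, started with DTT, by fluorometry of E-GSH formation. Mean ± SEM, n = 3.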

[12] = test system: Platelet; assay: Antiplatelet activity in human platelets assessed as inhibition of U46619-induced platelet aggregation by turbidimetric analysis; type: functional, cell-based
In short: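 Washed human platelets from ACD-anticoagulated volunteer blood, stimulated with U46619 (1 μM). Aggregation measured turbidimetrically under stirring (1200 rpm) at 37 °C as the maximal increase in light transmission.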

[13] = test system: Platelet; assay: Antiplatelet activity against tumor cells-stimulated human platelets assessed as inhibition of A549 cells-induced platelet aggregation at 100 uM by turbidometric aggregometry; type: functional, cell-based; in short: as §1
[14] = test system: Platelet; assay: Inhibition of tumor cell-induced platelet secretion in human platelets assessed as inhibition of A549-induced ATP secretion at 100 uM by bioluminescent assay; type: functional, cell-based; in short: as §3
[15] = test system: Platelet; assay: Antiplatelet activity against tumor cells-stimulated human platelets assessed as inhibition of MDA-MB-231 cells-induced platelet aggregation at 100 uM by turbidometric aggregometry; type: functional, cell-based; in short: as §1
[16] = test system: Platelet; assay: Inhibition of tumor cell-induced platelet secretion in human platelets assessed as inhibition of A549-induced PDGF secretion at 100 uM by ELISA; type: functional, cell-based; in short: as §3
[17] = test system: Platelet; assay: Antiplatelet activity against tumor cells-stimulated human platelets assessed as inhibition of RPMI-8226 cells-induced platelet aggregation at 100 uM by turbidometric aggregometry; type: functional, cell-based; in short: as §1
[18] = test system: Platelet; assay: Antiplatelet activity against tumor cells-stimulated human platelets assessed as inhibition of RPMI-8226 cells-induced platelet aggregation at 1 uM by turbidometric aggregometry; type: functional, cell-based; in short: as §1
[19] = test system: Platelet; assay: Antiplatelet activity against tumor cells-stimulated human platelets assessed as inhibition of MDA-MB-231 cells-induced platelet aggregation at 1 uM by turbidometric aggregometry; type: functional, cell-based; in short: as §1
[20] = test system: Platelet; assay: Antiplatelet activity against tumor cells-stimulated human platelets assessed as inhibition of A549 cells-induced platelet aggregation at 1 uM by turbidometric aggregometry; type: functional, cell-based; in short: as §1
[21] = test system: Platelet; assay: Inhibition of tumor cell-induced platelet secretion in human platelets assessed as inhibition of A549-induced ATP secretion at 1 uM by bioluminescent assay; type: functional, cell-based; in short: as §3
[22] = test system: Platelet; assay: Inhibition of tumor cell-induced platelet secretion in human platelets assessed as inhibition of A549-induced PDGF secretion at 1 uM by ELISA; type: functional, cell-based; in short: as §3
[23] = test system: RPMI-8226; assay: Cytotoxicity against human RPMI-8226 cells assessed as reduction in cell viability at 0.001 to 10 uM incubated for 72 hrs by resazurin assay; type: functional, cell-based; settings: dose 0.001-10 µM
In short: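 RPMI8226 cells exposed to compounds for 72 h at 37 °C, 5% CO2 with DMSO control; viability measured by resazurin assay, n = 4.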

[24] = target: T1, Protein disulfide-isomerase; assay: Covalent inhibition of PDI (unknown origin) by GSSG fluorescence assay
Target sequence in this assay (P07237 whole entry): as the sequence (P07237 whole entry) above

[25] = GSH reactivity in aqueous solution assessed as GSH-adduct formation at 400 uM incubated for 30 mins in presence of GSH by UPLC-MS analysis; type: physicochemical; settings: buffer, 0.5 h
In short: (§5)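 Compounds (400 μM) incubated in water with or without GSH (4 mM) at 37 °C for 30 min. Diluted 1:1 with methanol, then analysed by UPLC-MS on a BEH C18 column (water/acetonitrile gradient, 0.4 mL/min, 40 °C) in positive/negative ion mode.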

[26] = target: T1, Protein disulfide-isomerase; assay: Non-covalent inhibition of human recombinant PDI assessed as inhibition of E-GSH formation using Di-E-GSSG as substrate at 10 uM measured for 60 mins in presence of DTT and 1 mM GSH by fluorescence based analysis; in short: as §4
Target sequence in this assay (P07237 18-508 limits assumed): as the sequence (P07237 18-508 limits assumed) above

[27] = target: T1, Protein disulfide-isomerase; assay: Non-covalent inhibition of PDI (unknown origin) by GSSG fluorescence assay
Target sequence in this assay (P07237 whole entry): as the sequence (P07237 whole entry) above

[28] = test system: Platelet; assay: Antiplatelet activity in human platelets assessed as inhibition of U46619-induced platelet aggregation upto 40 uM by turbidimetric analysis; type: functional, cell-based
[29] = test system: RPMI-8226; assay: Cytotoxicity against human RPMI-8226 cells assessed as reduction in cell viability incubated for 24 hrs by resazurin assay; type: functional, cell-based; in short: as §2
[30] = test system: MDA-MB-231; assay: Cytotoxicity against human MDA-MB-231 cells assessed as reduction in cell viability incubated for 24 hrs by resazurin assay; type: functional, cell-based; in short: as §2
[31] = test system: A549; assay: Cytotoxicity against human A549 cells assessed as reduction in cell viability incubated for 24 hrs by resazurin assay; type: functional, cell-based; in short: as §2
[32] = test system: Platelet; assay: Antiplatelet activity in human platelets assessed as inhibition of collagen-induced platelet aggregation upto 40 uM by turbidimetric analysis; type: functional, cell-based
[33] = Stability of the compound in aqueous solution at 400 uM measured after 30 mins by UPLC-MS analysis; type: physicochemical; settings: buffer, 0.5 h; in short: as §5

inhibition [10]: Active
Structure (SMILES): CC(=O)O[C@@H]1O[C@H](CSC2=CC(=O)c3cccc(O)c3C2=O)[C@@H](OC(C)=O)[C@H](OC(C)=O)[C@H]1OC(C)=O
Activity [2]: Active | Activity [3]: inactive | pIC50 [4]: < 4.70 | inhibition [5]: Active | Activity [6]: Active | inhibition [7]: Active | inhibition [8]: Active | Activity [9]: Active

pIC50 [11]: 5.40 | inhibition [10]: Active
Structure (SMILES): CC(=O)OC[C@H]1O[C@H](OC2=CC(=O)c3cccc(O)c3C2=O)[C@H](OC(C)=O)[C@@H](OC(C)=O)[C@@H]1OC(C)=O
Activity [2]: Active | Activity [3]: inactive | inhibition [5]: Active | Activity [6]: Active | inhibition [7]: Active | inhibition [8]: Active | Activity [9]: Active

inhibition [10]: Active
Structure (SMILES): COc1cccc(SC2=CC(=O)c3cccc(O)c3C2=O)c1

Activity [25]: Active | inhibition [10]: Active
Structure (SMILES): CC(=O)OC[C@H]1O[C@@H](SC2=C(c3ccc(O)cc3O)C(=O)c3c(O)cccc3C2=O)[C@H](OC(C)=O)[C@@H](OC(C)=O)[C@@H]1OC(C)=O

Continued, compound first:

Structure (SMILES): C#CCCCNC(=O)[C@@H](CCNC(=O)[C@H](Cc1ccccc1)NC(=O)OC(C)(C)C)Cc1ccc(OS(=O)(=O)C=C)cc1
pIC50 [1]: 5.77

Structure (SMILES): C#CC(=O)N(c1ccc(OC)cc1OC)C(C(=O)NCC(=O)OCC)c1cccs1 (stereo unspecified)
pIC50 [1]: 5.00

Structure (SMILES): CC(=O)Oc1ccccc1C(=O)O [ASPIRIN]
pIC50 [12]: < 3.70 | Activity [13]: inactive | inhibition [14]: inactive | Activity [15]: inactive | inhibition [16]: inactive | Activity [17]: inactive

Structure (SMILES): CCCSc1nc(N[C@@H]2C[C@H]2c2ccc(F)c(F)c2)c2nnn([C@@H]3C[C@H](OCCO)[C@@H](O)[C@H]3O)c2n1
Activity [18]: inactive | Activity [19]: inactive | Activity [20]: inactive | inhibition [21]: inactive | inhibition [22]: inactive

Structure (SMILES): COc1ccc(N2C(=O)/C(=C\c3ccc([N+](=O)[O-])s3)SC2=S)cc1
Activity [23]: Active | pIC50 [24]: 5.54

Structure (SMILES): O=c1c(O[C@@H]2O[C@H](CO)[C@@H](O)[C@H](O)[C@H]2O)c(-c2ccc(O)c(O)c2)oc2cc(O)cc(O)c12 [ISOQUERCETIN]
inhibition [26]: Active | pIC50 [27]: 5.15

Structure (SMILES): CC(C)(C)CN(C(=O)CCl)C1CCS(=O)(=O)C1 (stereo unspecified)
Activity [28]: inactive | IC50 [29]: Not Active | IC50 [30]: Not Active | IC50 [31]: Not Active | Activity [32]: inactive

Structure (SMILES): COc1ccc(SC2=C(c3ccc(O)cc3O)C(=O)c3c(O)cccc3C2=O)cc1
Stability [33]: Stable | inhibition [26]: Active | Activity [25]: Not Active
